Results from ChEMBL document CHEMBL1152647, “Hybrid pharmacophore design and synthesis of isatin-benzothiazole analogs for their anti-breast cancer activity” (Bioorg Med Chem, 2009).
Activity calls are given as the source filed them. No cut-off for these calls is given here.

Assays:
[1] = Cytotoxicity against human MCF10A cells after 48 hrs by SRB assay; type: cell-based, MCF-10A
Method in brief: (§1)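 Cancer lines grown in RPMI 1640 with 10% FBS and 2 mM L-glutamine; 184B5 and MCF10A grown in supplemented mammary epithelial basal medium. 5000–10,000 cells/well seeded, 24 h at 37 °C and 5% CO₂. Seven serially diluted concentrations added, final DMSO ≤0.1%, 48 h exposure. Fixed with 10% TCA (final) at 4 °C, stained with 0.4% SRB, solubilized in 10 mM Tris, A515–564. Growth % = (Ti−Tz)/(C−Tz)×100; GI50 from sigmoidal variable-slope fit; triplicates, ≥2 independent experiments.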

[2] = Cytotoxicity against human 184B5 cells after 48 hrs by SRB assay; type: cell-based; method in brief: as §1
MDA-MB-468 [3] = test: Cytotoxicity against human MDA-MB-468 cells after 48 hrs by SRB assay; type: functional; details: MDA-MB-468, 48 h; method in brief: as §1
MCF7 [4] = test: Cytotoxicity against human MCF7 cells after 48 hrs by SRB assay; type: functional; details: MCF7, 48 h; method in brief: as §1
MDA-MB-231 [5] = test: Cytotoxicity against human MDA-MB-231 cells after 48 hrs by SRB assay; type: functional; details: MDA-MB-231, 48 h; method in brief: as §1
MDA-MB-231 [6] = test: Selectivity ratio of GI50 for human MCF10A cells to GI50 for human MDA-MB-231 cells
Method in brief: (§2)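 Ratio of non-cancer to cancer GI50, each from 48 h SRB growth assays (seven concentrations, sigmoidal variable-slope fit, triplicates in ≥2 independent experiments).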

MCF-10A [7] = test: Cell cycle arrest in human MCF10A cells assessed as accumulation at G2/M phase at 20 uM after 24 hrs by flow cytometry; type: functional, cell-based
Method in brief: (§3)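 MCF7 or MCF10A cells treated with compound at 20 or 40 µM for 24 h, with DMSO-treated negative control. 2.0 × 10⁶ cells pelleted and fixed in ice-cold 70% ethanol (30 min to overnight, −20 °C), then washed in PBS. Stained 30 min at 37 °C with 100 µg/mL PI, 100 µg/mL RNase A, 0.3% NP-40 and 0.1% sodium citrate. DNA content read by flow cytometry; G0/G1, S and G2/M fractions taken from DNA histograms.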

MCF7 [8] = test: Cell cycle arrest in human MCF7 cells assessed as accumulation at G2/M phase at 20 uM after 24 hrs by flow cytometry (Rvb=12%); type: functional; method in brief: as §3
MCF7 [9] = test: Cell cycle arrest in human MCF7 cells assessed as accumulation at S phase at 20 uM after 24 hrs by flow cytometry (Rvb=17%); type: functional; method in brief: as §3
MDA-MB-468 [10] = test: Selectivity ratio of GI50 for human 184B5 cells to GI50 for human MDA-MB-468 cells; method in brief: as §2
MCF-10A [11] = test: Cell cycle arrest in human MCF10A cells assessed as accumulation at S phase at 20 uM after 24 hrs by flow cytometry; type: functional, cell-based; method in brief: as §3
MCF7 [12] = test: Cell cycle arrest in human MCF7 cells assessed as accumulation at G2/M phase at 40 uM after 24 hrs by flow cytometry; type: functional, cell-based; method in brief: as §3

Row | SMILES | GI50 at 48 h [1] [µM] | GI50 at 48 h [2] [µM] | GI50 (MDA-MB-468 [3]) [µM] | GI50 (MCF7 [4]) [µM] | GI50 (MDA-MB-231 [5]) [µM] | RatioGI50 (MDA-MB-231 [6]) | Activity (MCF-10A [7]) | Activity (MCF7 [8]) | Activity (MCF7 [9]) | RatioGI50 (MDA-MB-468 [10]) | Activity (MCF-10A [11]) | Activity (MCF7 [12])
1 | CCN(CC)CN1C(=O)/C(=N\c2nc3ccc(C)cc3s2)c2ccccc21 | 20.4 | 27.5 | 63.5 | 74.8 | 32.7 |  |  |  |  |  |  | 
2 | Cc1ccc2nc(/N=C3\C(=O)N(CN(C)C)c4cccc(Cl)c43)sc2c1 | 7.02 | 5.77 | 28.1 | 20.7 | 10.9 |  |  |  |  |  |  | 
3 | CN(C)CN1C(=O)C(=O)c2c(Cl)cccc21 | 82.3 | 130 | 107 | 87.8 | 138 |  |  |  |  |  |  | 
4 | O=C1C(=O)N(CN2CCCCC2)c2ccccc21 | 41.8 | 68 | 24.1 | 41.2 | 38 |  |  |  |  |  |  | 
5 | CN(C)CN1C(=O)C(=O)c2ccccc21 | 150 | 73.7 | 50.1 | 40.5 | 65.6 |  |  |  |  |  |  | 
6 | CCN(CC)CN1C(=O)C(=O)c2ccccc21 | 73.6 | 41.7 | 35.9 | 44.1 | 60.6 |  |  |  |  |  |  | 
7 | O=C1C(=O)N(CN2CCCCC2)c2cccc(Cl)c21 | 70.7 | 93.7 | 82.8 | 51.2 | 26.5 |  |  |  |  |  |  | 
8 | CCN(CC)CN1C(=O)/C(=N\c2nc3ccc(C)cc3s2)c2c(Cl)cccc21 | 43.9 | 87.8 | 27.3 | 19.2 | 20.4 |  |  |  |  |  |  | 
9 | O=C1C(=O)N(CN(c2ccccc2)c2ccccc2)c2cccc(Br)c21 | 85.8 | 98.5 | 63.2 | 110 | 51.1 |  |  |  |  |  |  | 
10 | Cc1ccc2nc(/N=C3\C(=O)N(CN4CCCCC4)c4cccc(Cl)c43)sc2c1 | 30.2 | 82.3 | 19.8 | 30.9 | 55.8 |  |  |  |  |  |  | 
11 | CCN(CC)CN1C(=O)C(=O)c2c(Cl)cccc21 | 35 | 22.5 | 28.3 | 34 | 44.5 |  |  |  |  |  |  | 
12 | CN(C)CN1C(=O)C(=O)c2c(Br)cccc21 | 67.8 | 77.9 | 49 | 57.6 | 93.7 |  |  |  |  |  |  | 
13 | Cc1ccc2nc(/N=C3\C(=O)N(CN(C)C)c4cccc(Br)c43)sc2c1 | 21.8 | 74.8 | 27.4 | 17.9 | 49 |  |  |  |  |  |  | 
14 | O=C1C(=O)N(CN2CCOCC2)c2cccc(Cl)c21 | 78.5 | 79.8 | 61.5 | 29.2 | 61.5 |  |  |  |  |  |  | 
15 | Cc1ccc2nc(/N=C3\C(=O)N(CN4CCOCC4)c4cccc(Cl)c43)sc2c1 | 62.3 | 63.5 | 24 | 21.5 | 37.1 |  |  |  |  |  |  | 
16 | CCN(CC)CN1C(=O)C(=O)c2c(Br)cccc21 | 113 | 172 | 11.7 | 20.2 | 20.2 | 5.6 | inactive | 38% | 8% | 14.7 | inactive | 

Row | SMILES | GI50 at 48 h [1] [µM] | GI50 at 48 h [2] [µM] | GI50 (MDA-MB-468 [3]) [µM] | GI50 (MCF7 [4]) [µM] | GI50 (MDA-MB-231 [5]) [µM] | RatioGI50 (MDA-MB-231 [6]) | Activity (MCF-10A [7]) | Activity (MCF7 [8]) | Activity (MCF7 [9]) | RatioGI50 (MDA-MB-468 [10]) | Activity (MCF-10A [11]) | Activity (MCF7 [12])
17 | Cc1ccc2nc(/N=C3\C(=O)N(CN4CCCCC4)c4cccc(Br)c43)sc2c1 | 18.4 | 85.2 | 24 | 39.1 | 38.2 |  |  |  |  |  |  | 
18 | Cc1ccc2nc(/N=C3\C(=O)N(CN4CCOCC4)c4ccccc43)sc2c1 | 38.5 | 30.6 | 17.6 | 14.6 | 19.8 |  | inactive | inactive | inactive |  | inactive | Active
19 | Cc1ccc2nc(/N=C3\C(=O)N(CN(c4ccccc4)c4ccccc4)c4cccc(Br)c43)sc2c1 | 67.9 | 70.2 | 82.3 | 30.2 | 75.1 |  |  |  |  |  |  | 
20 | CCN(CC)CN1C(=O)/C(=N\c2nc3ccc(C)cc3s2)c2c(Br)cccc21 | 16.1 | 34.3 | 43.1 | 30.2 | 28.7 |  |  |  |  |  |  | 
21 | O=C1C(=O)N(CN(c2ccccc2)c2ccccc2)c2cccc(Cl)c21 | 77.2 | 96.8 | 14.3 | 29.7 | 31.4 |  |  |  |  |  |  | 
22 | Cc1ccc2nc(/N=C3\C(=O)N(CN(c4ccccc4)c4ccccc4)c4cccc(Cl)c43)sc2c1 | 70 | 67.8 | 85 | 24.3 | 54 |  |  |  |  |  |  | 
23 | Cc1ccc2nc(/N=C3\C(=O)N(CN4CCCCC4)c4ccccc43)sc2c1 | 38.9 | 34.9 | 65.6 | 37.8 | 34.5 |  |  |  |  |  |  | 
24 | O=C1C(=O)N(CN2CCOCC2)c2cccc(Br)c21 | 82.3 | 79.5 | 54 | 65.6 | 29.7 |  |  |  |  |  |  | 
25 | O=C1C(=O)N(CN(c2ccccc2)c2ccccc2)c2ccccc21 | 73 | 33.7 | 21.5 | 23.7 | 24.8 |  |  |  |  |  |  | 
26 | O=C1C(=O)N(CN2CCCCC2)c2cccc(Br)c21 | 66.9 | 85.2 | 35.3 | 31.4 | 30.2 |  |  |  |  |  |  | 
27 | CCN(CC)CCCC(C)Nc1ccnc2cc(Cl)ccc12 (stereo not drawn) [CHLOROQUINE] | 81.3 | 76.1 |  |  |  |  |  |  |  |  |  | 
28 | Cc1ccc2nc(/N=C3\C(=O)N(CN4CCOCC4)c4cccc(Br)c43)sc2c1 | 33.2 | 29.9 | 24.8 | 12 | 94.6 |  |  |  |  |  |  | 
29 | Cc1ccc2nc(/N=C3\C(=O)N(CN(C)C)c4ccccc43)sc2c1 | 13.4 | 15.6 | 35.5 | 29.2 | 19.2 |  |  |  |  |  |  | 
30 | Cc1ccc2nc(/N=C3\C(=O)N(CN(c4ccccc4)c4ccccc4)c4ccccc43)sc2c1 | 34 | 27.2 | 17.7 | 39.1 | 34.1 |  |  |  |  |  |  | 
31 | O=C1C(=O)N(CN2CCOCC2)c2ccccc21 | 72.1 | 78.7 | 28.2 | 52.3 | 57.6 |  |  |  |  |  |  | 
